Source: ChEMBL document CHEMBL3272266, “Dibenzotropone- and dibenzosuberonecarboxylic acids with bronchodilator activity” (J Med Chem, 1979)
The source made the active and inactive calls. The calls are words filed in the database; no cut-off is given here.

Legend:
[1] = test system: Cavia porcellus; test: Bronchodilator activity in guinea pig assessed as protection against histamine aerosol-induced bronchoconstriction at 100 mg/kg, ip treated for 15 mins prior to histamine aerosol-challenge measured after 5 mins relative to control; assay type: functional; details: route intraperitoneal
Summary of the method: (§1)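 Guinea pigs in groups of eight; a control group of eight is first confirmed to collapse. Compound given ip 15 min or orally 30 min before exposure to 0.04% aqueous histamine aerosol for 5 min. Percent protection = 100 × animals not collapsing during the 5-min exposure / total animals. Significance by chi-square with Yates correction against 66 control animals.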

[2] = Bronchodilator activity in guinea pig trachea assessed as relaxation of tracheal smooth muscle at 0.05 to 0.5 ug/ml after 15 mins relative to aminophylline; assay type: functional, Cavia porcellus
Summary of the method: (§2)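 Guinea pig trachea cut into rings tied as a chain, in Krebs-Henseleit at 37 °C aerated with 5% CO2/95% O2, resting load 0.2–0.5 g, tone recorded isometrically after stabilization. Sodium salts in water, up to 5 µg/mL, 15-min exposure. Potency estimated against aminophylline by a three- or four-point assay from concentration–relaxation plots, one preparation per agent.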

[3] = test system: Cavia porcellus; test: Toxicity in trachea and jugular vein cannulated histamine-induced guinea pig assessed as severe airway constriction at 25 mg/kg, iv; assay type: organism-based; set-up: dose 25 mg/kg, route intravenous; details: in vivo
Summary of the method: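 Guinea pigs cannulated in the jugular vein dosed iv with the sodium salt in water. Animals showing severe airway constriction after dosing were recorded and received no histamine challenge.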

[4] = test system: Cavia porcellus; test: Bronchodilator activity in trachea and jugular vein cannulated guinea pig assessed as inhibition of histamine-induced response at 12.5 mg/kg, iv after 5 mins relative to control; assay type: functional
Summary of the method: (§3)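 Cannulated guinea pigs given histamine phosphate 10 µg/kg iv in buffered saline. Test agent given 5 min later as the sodium salt in water via jugular cannula, one dose per animal, then histamine repeated 5 min after dosing. Percent inhibition = maximum pulmonary resistance after the agent versus before it.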

[5] = test system: Cavia porcellus; test: Bronchodilator activity in trachea and jugular vein cannulated guinea pig assessed as inhibition of histamine-induced response at 25 mg/kg, iv after 5 mins relative to control; assay type: functional; summary of the method: as §3
[6] = Bronchodilator activity in guinea pig trachea assessed as relaxation of tracheal smooth muscle at 0.125 to 0.5 ug/ml after 15 mins relative to aminophylline; assay type: functional, Cavia porcellus; summary of the method: as §2
[7] = test system: Cavia porcellus; test: Bronchodilator activity in guinea pig assessed as protection against histamine aerosol-induced bronchoconstriction at 50 mg/kg, ip treated for 15 mins prior to histamine aerosol-challenge measured after 5 mins relative to control; assay type: functional; details: route intraperitoneal
[8] = test system: Cavia porcellus; test: Bronchodilator activity in guinea pig assessed as protection against histamine aerosol-induced bronchoconstriction at 75 mg/kg, ip treated for 15 mins prior to histamine aerosol-challenge measured after 5 mins relative to control; assay type: functional; details: route intraperitoneal
[9] = Bronchodilator activity in guinea pig trachea assessed as relaxation of tracheal smooth muscle at 0.005 to 5 ug/ml after 15 mins relative to aminophylline; assay type: functional, Cavia porcellus; summary of the method: as §2
[10] = test system: Cavia porcellus; test: Bronchodilator activity in guinea pig assessed as protection against histamine aerosol-induced bronchoconstriction at 90 mg/kg, po treated for 30 mins prior to histamine aerosol-challenge measured after 5 mins; assay type: functional, organism-based; set-up: dose 90 mg/kg; summary of the method: as §1
[11] = test system: Cavia porcellus; test: Bronchodilator activity in trachea and jugular vein cannulated guinea pig assessed as inhibition of histamine-induced response at 6.25 mg/kg, iv after 5 mins relative to control; assay type: functional; summary of the method: as §3
[12] = (§4) Bronchodilator activity in guinea pig trachea assessed as relaxation of tracheal smooth muscle at 0.5 to 5 ug/ml after 15 mins relative to aminophylline; assay type: functional, Cavia porcellus; summary of the method: as §2
[13] = test system: Cavia porcellus; test: Bronchodilator activity in guinea pig assessed as protection against histamine aerosol-induced bronchoconstriction at 90 mg/kg, ip treated for 15 mins prior to histamine aerosol-challenge measured after 5 mins relative to control; assay type: functional; details: route intraperitoneal; summary of the method: as §1
[14] = test system: Cavia porcellus; test: Bronchodilator activity in trachea and jugular vein cannulated guinea pig assessed as inhibition of histamine-induced response at 3.175 mg/kg, iv after 5 mins relative to control; assay type: functional; summary of the method: as §3
[15] = test system: Cavia porcellus; test: Bronchodilator activity in guinea pig assessed as protection against histamine aerosol-induced bronchoconstriction at 200 mg/kg, po treated for 30 mins prior to histamine aerosol-challenge measured after 5 mins; assay type: functional, organism-based; set-up: dose 200 mg/kg; summary of the method: as §1
[16] = organism: Cavia porcellus; test: as §4; assay type: functional; summary of the method: as §2

Compound | Activity [1] | also measured
O=C(O)c1ccc2c(=O)c3cccc(Br)c3ccc2c1 | 25% | –
N#Cc1ccc2c(c1)C(=O)c1cc(C(=O)[O-])ccc1CC2.[Na+] | – | fold change (FC) [2]: 5
O=C(O)c1ccc2c(c1)C(=O)c1cc(O)ccc1CC2 | 12.5% | –
O=C(O)c1ccc2ccc3ccc(Br)cc3c(=O)c2c1 | 12.5% | –
O=C(O)c1ccc2c(=O)c3ccccc3ccc2c1 | 0% | –
O=C([O-])c1ccc2c(c1)CCc1c(Cl)cccc1C2=O.[Na+] | – | Activity [3]: Toxic; inhibition in vivo at 12.5 mg/kg [4]: 76%
O=C([O-])c1ccc2c(c1)C(=O)c1cc(Br)ccc1CC2.[Na+] | – | inhibition in vivo at 25 mg/kg [5]: 61%; inhibition in vivo at 12.5 mg/kg [4]: 0%; fold change (FC) [6]: 10
O=C(O)c1ccc2ccc3ccc(Cl)cc3c(=O)c2c1 | 0% | –
O=C(O)c1ccc2c(c1)CCc1ccccc1C2=O [listing 1 of 3 here] | – | inhibition in vivo at 25 mg/kg [5]: 11%; inhibition in vivo at 12.5 mg/kg [4]: 0%
O=C(O)c1ccc2c(c1)CCc1c(Cl)cc(Cl)cc1C2=O | 50% | –
Cn1c(=O)c2[nH]cnc2n(C)c1=O.Cn1c(=O)c2[nH]cnc2n(C)c1=O.NCCN [AMINOPHYLLINE] | 75% | Activity [7]: 25%; Activity [8]: 50%
COc1ccc2c(c1)C(=O)c1ccc(C(=O)O)cc1CC2 [listing 1 of 2 here] | – | inhibition in vivo at 25 mg/kg [5]: 68%; inhibition in vivo at 12.5 mg/kg [4]: 13%
O=C([O-])c1ccc2c(c1)C(=O)c1cc(Cl)ccc1CC2.[Na+] | – | fold change (FC) [9]: 25
O=C(O)c1ccc2c(=O)c3cccc(F)c3ccc2c1 [listing 1 of 2 here] | – | inhibition in vivo at 25 mg/kg [5]: 43%; inhibition in vivo at 12.5 mg/kg [4]: 22%
O=C(O)c1ccc2c(c1)C(=O)c1cc(Br)ccc1CC2 | 62.5% | –
O=C(O)c1cccc2c(=O)c3ccccc3ccc12 | 12.5% | –
CC(=O)c1ccc2c(c1)C(=O)c1cc(C(=O)[O-])ccc1CC2.[Na+] | – | fold change (FC) [2]: <1
O=C(O)c1ccc2c(=O)c3cccc(F)c3ccc2c1 [listing 2 of 2 here] | 25% | –
O=C(O)c1cccc2c1CCc1ccccc1C2=O | 0% | –
COc1ccc2c(c1)C(=O)c1ccc(C(=O)O)cc1CC2 [listing 2 of 2 here] | 50% | –
O=C([O-])c1ccc2c(c1)CCc1c(Cl)cc(Cl)cc1C2=O.[Na+] | – | Activity [3]: Toxic; inhibition in vivo at 12.5 mg/kg [4]: 53%
O=C(O)c1ccc2c(c1)C(=O)c1cccc(Br)c1CC2 | 0% | –

Compound | Activity [1] | also measured
Cc1cc(C)c2c(c1)C(=O)c1cc(C(=O)O)ccc1CC2 | 37.5% | –
O=C(O)c1ccc2c(c1)C(=O)c1ccc(Cl)cc1CC2 | 25% | –
CC(C)Oc1ccc2c(c1)C(=O)c1cc(C(=O)[O-])ccc1CC2.[Na+] | – | fold change (FC) [2]: 0.5
O=C(O)c1ccc2c(c1)CCc1c(F)cccc1C2=O | 75% | –
CC(C)c1cccc2c1CCc1cc(C(=O)O)ccc1C2=O | 25% | Activity [10]: inactive
O=C(O)c1ccc2c(c1)CCc1c(Br)cccc1C2=O [listing 1 of 2 here] | – | inhibition in vivo at 25 mg/kg [5]: 77%; inhibition in vivo at 6.25 mg/kg [11]: 0%; inhibition in vivo at 12.5 mg/kg [4]: 46%
O=C(O)c1ccc2c(c1)CCc1ccccc1C2=O [listing 2 of 3 here] | 62.5% | –
CC(=O)c1ccc2c(c1)C(=O)c1ccc(C(=O)O)cc1CC2 | 25% | –
CC(=O)c1ccc2ccc3ccc(C(=O)O)cc3c(=O)c2c1 | 37.5% | –
O=C(O)c1ccc2c(c1)C(=O)c1cc(Cl)ccc1CC2 | 25% | –
CC(C)c1ccc2c(c1)C(=O)c1cc(C(=O)[O-])ccc1CC2.[Na+] | – | fold change (FC) [12]: 5
O=C(O)c1cc2ccccc2c(=O)c2ccccc12 | 0% | –
Cc1ccc2c(c1)CCc1cc(C(=O)O)ccc1C2=O | 12.5% | –
Cc1cccc2c1CCc1cc(C(=O)O)ccc1C2=O [listing 1 of 2 here] | 87.5% | –
CC(C)c1ccc2c(c1)C(=O)c1ccc(C(=O)O)cc1CC2 | 62.5% | –
COc1ccc2c(c1)C(=O)c1cc(C(=O)O)ccc1CC2 | 50% | –
CC(C)c1ccc2c(c1)C(=O)c1cc(C(=O)O)ccc1CC2 | 25% | –
O=C(O)c1ccc2c(c1)CCc1c(Br)cccc1C2=O [listing 2 of 2 here] | – | Activity [13]: 75%
O=C(O)c1ccc2ccc3ccc(C(=O)O)cc3c(=O)c2c1 | 25% | –
O=C(O)c1ccc2c(c1)C(=O)c1ccc(Br)cc1CC2 | 0% | –
Cc1ccc2c(c1)CCc1cc(C(=O)[O-])ccc1C2=O.[Na+] | – | Activity [3]: Toxic; inhibition in vivo at 12.5 mg/kg [4]: 0%
COc1ccc2c(c1)CCc1cc(C(=O)O)ccc1C2=O [listing 1 of 2 here] | – | inhibition in vivo at 25 mg/kg [5]: 20%

Compound | Activity [1] | also measured
N#Cc1ccc2c(c1)CCc1ccc(C(=O)O)cc1C2=O | 12.5% | –
Cc1cccc2c1CCc1cc(C(=O)O)ccc1C2=O [listing 2 of 2 here] | – | inhibition in vivo at 25 mg/kg [5]: 0%; inhibition in vivo at 3.175 mg/kg [14]: 0%; inhibition in vivo at 6.25 mg/kg [11]: 0%; inhibition in vivo at 12.5 mg/kg [4]: 0%
CC(=O)c1ccc2c(c1)C(=O)c1cc(C(=O)O)ccc1CC2 | 62.5% | –
O=C(O)c1ccc2c(c1)CCc1c(Cl)cccc1C2=O [listing 1 of 2 here] | – | Activity [15]: inactive
CC(C)Oc1ccc2c(c1)C(=O)c1cc(C(=O)O)ccc1CC2 | – | Activity [7]: 0%
O=C(O)c1ccc2c(c1)CCc1ccccc1C2=O [listing 3 of 3 here] | – | Activity [16]: inactive
N#Cc1ccc2c(c1)C(=O)c1cc(C(=O)O)ccc1CC2 | 0% | –
CC(C)Oc1ccc2ccc3ccc(C(=O)O)cc3c(=O)c2c1 | 62.5% | –
O=C(O)c1ccc2c(c1)C(=O)c1ccccc1CC2 | 0% | –
O=C([O-])c1ccc2c(c1)C(=O)c1ccccc1CC2.[Na+] | – | fold change (FC) [2]: 7
CC(C)c1ccc2c(c1)C(=O)c1ccc(C(=O)[O-])cc1CC2.[Na+] | – | fold change (FC) [6]: 10
CC(C)Oc1ccc2c(c1)C(=O)c1ccc(C(=O)O)cc1CC2 | 50% | –
O=C(O)c1ccc2ccc3ccccc3c(=O)c2c1 | 62.5% | –
O=C(O)c1ccc2c(c1)CCc1ccc(Cl)cc1C2=O | 0% | –
O=C(O)c1ccc2c(c1)CCc1ccc(Br)cc1C2=O | 50% | –
O=C([O-])c1ccc2c(c1)CCc1ccc(Cl)cc1C2=O.[Na+] | – | inhibition in vivo at 6.25 mg/kg [11]: 0%; Activity [3]: Toxic; inhibition in vivo at 12.5 mg/kg [4]: 24%
O=C([O-])c1ccc2c(c1)CCc1ccc(Br)cc1C2=O.[Na+] | – | fold change (FC) [12]: 7
O=C(O)c1ccc2c(c1)CCc1c(Cl)cccc1C2=O [listing 2 of 2 here] | 75% | –
O=C(O)c1ccc2c(=O)c3cc(Cl)cc(Cl)c3ccc2c1 | 0% | –
O=C(O)c1ccc2c(c1)CCc1cc(Br)ccc1C2=O | 25% | –
COc1ccc2c(c1)CCc1cc(C(=O)O)ccc1C2=O [listing 2 of 2 here] | 37.5% | –
Cc1ccc2c(c1)C(=O)c1ccc(C(=O)O)cc1CC2 | 62.5% | –
